Data on five molecules can be found in ChEMBL document CHEMBL1139437, “Design, synthesis, and preliminary pharmacological evaluation of 4-aminopiperidine derivatives as N-type calcium channel blockers active on pain and neuropathic pain” (J Med Chem, 2004).

Molecules are shown by their SMILES.

Test [1] relates to Rattus norvegicus. As to the kind of experiment: Antihyperalgesic activity was evaluated in rat (sn) paw pressure test after 30 min at a dose of 10 ug intracerebroventricularly.
The test system of test [2] is Rattus norvegicus. As to the kind of experiment: Antihyperalgesic activity was evaluated in rat (sn) paw pressure test after 45 min at a dose of 10 ug intracerebroventricularly.
The test system of test [3] is Mus musculus. As to the kind of experiment: (§1) Analgesic activity was evaluated in mouse hotplate test; expressed as licking latency after 15 min of treatment at a dose of 10 ug intracerebroventricularly. It is filed as functional. Put shortly: (§2)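 Male Swiss albino mice (23-30 g); icv injection of 5 μL (saline or H2O/DMSO 2:1) under brief anaesthesia. Paw-licking latency (s) on hot plate read before injection and every 15 min up to 60 min. Mice with pretest latency below 12 or over 18 s excluded; cutoff 45 s. Statistics against saline- or vehicle-treated controls.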

The test system of test [4] is Mus musculus. As to the kind of experiment: (§3) Analgesic activity was evaluated in mouse hotplate test; expressed as licking latency after 45 min of treatment at a dose of 10 ug intracerebroventricularly. Format: functional. Put shortly:
as §2

The test system of test [5] is Rattus norvegicus. As to the kind of experiment: Antihyperalgesic activity was evaluated in rat (dx) paw pressure test after 30 min at a dose of 10 ug intracerebroventricularly.
Test [6] relates to Rattus norvegicus. Briefly: Antihyperalgesic activity was evaluated in rat (dx) paw pressure test after 60 min at a dose of 10 ug intracerebroventricularly.
The subject of test [7] is Rattus norvegicus. Briefly: Antihyperalgesic activity was evaluated in rat (dx) paw pressure test after 45 min at a dose of 10 ug intracerebroventricularly.
Test [8] deals with Mus musculus. Briefly: (§4) Analgesic activity was evaluated in mouse hotplate test; expressed as licking latency after 30 min of treatment at a dose of 10 ug intracerebroventricularly. It is filed as functional. Put shortly: as §2
Test [9] deals with Rattus norvegicus. As to the kind of experiment: Antihyperalgesic activity was evaluated in rat (sn) paw pressure test after 60 min at a dose of 10 ug intracerebroventricularly.
Test [10] is filed under the species Mus musculus. Briefly: Percentage analgesic efficacy when compared to morphine. Set-up: concentration or dose not given beside the values. Format: functional. The gist of the method: (§5)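 Male Swiss albino mice, hot-plate test, paw-licking latency; pretest 12–18 s required, cutoff 45 s. Icv injection of 5 μL under brief anaesthesia, in saline or H2O/DMSO 2:1, at maximal soluble dose. Latency read before and every 15 min after dosing. Efficacy = (peak latency − pretest) as % of the same value for morphine 10 μg/mouse icv; non-significant effects scored 0.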

The subject of test [11] is Rattus norvegicus. As to the kind of experiment: Antihyperalgesic activity was evaluated in rat (dx) paw pressure test after 60 min at a dose of 50 ug intracerebroventricularly.
Test [12] has as its system Mus musculus. Briefly: Analgesic activity was evaluated in mouse hotplate test; expressed as licking latency after 15 min of treatment at a dose of 25 ug intracerebroventricularly. Format: functional. The gist of the method: as §2
The test system of test [13] is Mus musculus. Briefly: Percentage analgesic efficacy when compared to morphine at 10 ug intracerebroventricularly. It is filed as functional. The gist of the method: as §5
The test system of test [14] is Rattus norvegicus. As to the kind of experiment: Antihyperalgesic activity was evaluated in rat (dx) paw pressure test after 45 min at a dose of 50 ug intracerebroventricularly.
Test [15] deals with Rattus norvegicus. As to the kind of experiment: Antihyperalgesic activity was evaluated in rat (dx) paw pressure test after 30 min at a dose of 50 ug intracerebroventricularly.
The test system of test [16] is Rattus norvegicus. Briefly: Antihyperalgesic activity was evaluated in rat (sn) paw pressure test after 30 min at a dose of 50 ug intracerebroventricularly.
The test system of test [17] is Rattus norvegicus. Briefly: Antihyperalgesic activity was evaluated in rat (sn) paw pressure test after 45 min at a dose of 50 ug intracerebroventricularly.
Test [18] concerns Mus musculus. Briefly: Analgesic activity was evaluated in mouse hotplate test; expressed as licking latency before treatment at a dose of 10 ug intracerebroventricularly. Format: functional. The gist of the method:
as §2

Test [19] deals with Mus musculus. As to the kind of experiment: Analgesic activity was evaluated in mouse hotplate test; expressed as licking latency after 15 min of treatment at a dose of 50 ug intracerebroventricularly. It is filed as functional. The gist of the method:
as §2

Test [20] addresses Voltage-dependent N-type calcium channel subunit alpha-1B (Rattus norvegicus) (UniProt Q02294). Briefly: In vitro antagonism of N-type calcium channels expressed in PC12 cells was determined as the increase in intracellular calcium influx in the presence of 10 uM nifedipine. Background: Calcium assays in cells follow changes in intracellular calcium, usually with a dye or a luminescent sensor.

Test [21] relates to Mus musculus. As to the kind of experiment: Analgesic activity was evaluated in mouse hotplate test; expressed as licking latency after 30 min of treatment at a dose of 50 ug intracerebroventricularly. Format: functional. Put shortly: as §2
Test [22] relates to Mus musculus. Briefly: Analgesic activity was evaluated in mouse hotplate test; expressed as licking latency after 45 min of treatment at a dose of 25 ug intracerebroventricularly. It is filed as functional. The gist of the method:
as §2

Test [23] deals with Mus musculus. Briefly: Analgesic activity was evaluated in mouse hotplate test; expressed as licking latency before treatment at a dose of 25 ug intracerebroventricularly. Format: functional. Put shortly: as §2
In test [24] the test system is Mus musculus. Briefly: Analgesic activity was evaluated in mouse hotplate test; expressed as licking latency after 30 min of treatment at a dose of 25 ug intracerebroventricularly. It is filed as functional. The gist of the method: as §2
The subject of test [25] is Rattus norvegicus. As to the kind of experiment: Antihyperalgesic activity was evaluated in rat (sn) paw pressure test after 60 min at a dose of 50 ug intracerebroventricularly.
The subject of test [26] is Mus musculus. As to the kind of experiment: Percentage analgesic efficacy when compared to morphine at 50 ug intracerebroventricularly. Format: functional. The gist of the method: as §5
The subject of test [27] is Mus musculus. As to the kind of experiment: Analgesic activity was evaluated in mouse hotplate test; expressed as licking latency after 45 min of treatment at a dose of 50 ug intracerebroventricularly. It is filed as functional. The gist of the method:
as §2

The test system of test [28] is Mus musculus. Briefly: Analgesic activity was evaluated in mouse hotplate test; expressed as licking latency after 45 min of treatment at a dose of 5 ug intracerebroventricularly. It is filed as functional. Put shortly:
as §2

The subject of test [29] is Mus musculus. Briefly: Analgesic activity was evaluated in mouse hotplate test; expressed as licking latency after 30 min of treatment at a dose of 5 ug intracerebroventricularly. Format: functional. Put shortly: as §2
The test system of test [30] is Mus musculus. Briefly: Analgesic activity was evaluated in mouse hotplate test; expressed as licking latency after 15 min of treatment at a dose of 5 ug intracerebroventricularly. It is filed as functional. Put shortly: as §2
Test [31] has as its system Mus musculus. The description is as §3. It is filed as functional. Put shortly: (§6)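 Male Swiss albino mice (23-30 g); icv injection under brief anaesthesia, 5 μL into the lateral ventricle, in saline or H2O/DMSO (2:1). Hot plate: latency to licking of fore or hind paws timed with a stopwatch before injection and every 15 min up to 60 min. Pretest scores below 12 or over 18 s rejected; cutoff 45 s.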
The source holds these as a separate data set.

For test [32], the system named is Mus musculus. Described as §4. It is filed as functional. Put shortly:
as §6
The source holds these as a separate data set.

For test [33], the system named is Mus musculus. The test is described as §1. Format: functional. The gist of the method:
as §6
The source holds these as a separate data set.

Test [34] concerns Mus musculus. Briefly: Analgesic activity was evaluated in mouse hotplate test; expressed as licking latency after 45 min of treatment at a dose of 40 ug intracerebroventricularly. It is filed as functional. Put shortly: as §2
In test [35] the test system is Rattus norvegicus. Briefly: Antihyperalgesic activity was evaluated in rat (sn) paw pressure test after 60 min at a dose of 40 ug intracerebroventricularly.
Test [36] has as its system Rattus norvegicus. Briefly: Antihyperalgesic activity was evaluated in rat (dx) paw pressure test after 45 min at a dose of 40 ug intracerebroventricularly.
Test [37] concerns Rattus norvegicus. As to the kind of experiment: Antihyperalgesic activity was evaluated in rat (dx) paw pressure test after 30 min at a dose of 40 ug intracerebroventricularly.
In test [38] the target is Voltage-dependent N-type calcium channel subunit alpha-1B (Rattus norvegicus) (UniProt Q02294). Briefly: In vitro antagonism of N-type calcium channels expressed in PC12 cells was determined as the increase in intracellular calcium influx.
Sequence of Voltage-dependent N-type calcium channel subunit alpha-1B (Rattus norvegicus) (Q02294 whole entry, looked up): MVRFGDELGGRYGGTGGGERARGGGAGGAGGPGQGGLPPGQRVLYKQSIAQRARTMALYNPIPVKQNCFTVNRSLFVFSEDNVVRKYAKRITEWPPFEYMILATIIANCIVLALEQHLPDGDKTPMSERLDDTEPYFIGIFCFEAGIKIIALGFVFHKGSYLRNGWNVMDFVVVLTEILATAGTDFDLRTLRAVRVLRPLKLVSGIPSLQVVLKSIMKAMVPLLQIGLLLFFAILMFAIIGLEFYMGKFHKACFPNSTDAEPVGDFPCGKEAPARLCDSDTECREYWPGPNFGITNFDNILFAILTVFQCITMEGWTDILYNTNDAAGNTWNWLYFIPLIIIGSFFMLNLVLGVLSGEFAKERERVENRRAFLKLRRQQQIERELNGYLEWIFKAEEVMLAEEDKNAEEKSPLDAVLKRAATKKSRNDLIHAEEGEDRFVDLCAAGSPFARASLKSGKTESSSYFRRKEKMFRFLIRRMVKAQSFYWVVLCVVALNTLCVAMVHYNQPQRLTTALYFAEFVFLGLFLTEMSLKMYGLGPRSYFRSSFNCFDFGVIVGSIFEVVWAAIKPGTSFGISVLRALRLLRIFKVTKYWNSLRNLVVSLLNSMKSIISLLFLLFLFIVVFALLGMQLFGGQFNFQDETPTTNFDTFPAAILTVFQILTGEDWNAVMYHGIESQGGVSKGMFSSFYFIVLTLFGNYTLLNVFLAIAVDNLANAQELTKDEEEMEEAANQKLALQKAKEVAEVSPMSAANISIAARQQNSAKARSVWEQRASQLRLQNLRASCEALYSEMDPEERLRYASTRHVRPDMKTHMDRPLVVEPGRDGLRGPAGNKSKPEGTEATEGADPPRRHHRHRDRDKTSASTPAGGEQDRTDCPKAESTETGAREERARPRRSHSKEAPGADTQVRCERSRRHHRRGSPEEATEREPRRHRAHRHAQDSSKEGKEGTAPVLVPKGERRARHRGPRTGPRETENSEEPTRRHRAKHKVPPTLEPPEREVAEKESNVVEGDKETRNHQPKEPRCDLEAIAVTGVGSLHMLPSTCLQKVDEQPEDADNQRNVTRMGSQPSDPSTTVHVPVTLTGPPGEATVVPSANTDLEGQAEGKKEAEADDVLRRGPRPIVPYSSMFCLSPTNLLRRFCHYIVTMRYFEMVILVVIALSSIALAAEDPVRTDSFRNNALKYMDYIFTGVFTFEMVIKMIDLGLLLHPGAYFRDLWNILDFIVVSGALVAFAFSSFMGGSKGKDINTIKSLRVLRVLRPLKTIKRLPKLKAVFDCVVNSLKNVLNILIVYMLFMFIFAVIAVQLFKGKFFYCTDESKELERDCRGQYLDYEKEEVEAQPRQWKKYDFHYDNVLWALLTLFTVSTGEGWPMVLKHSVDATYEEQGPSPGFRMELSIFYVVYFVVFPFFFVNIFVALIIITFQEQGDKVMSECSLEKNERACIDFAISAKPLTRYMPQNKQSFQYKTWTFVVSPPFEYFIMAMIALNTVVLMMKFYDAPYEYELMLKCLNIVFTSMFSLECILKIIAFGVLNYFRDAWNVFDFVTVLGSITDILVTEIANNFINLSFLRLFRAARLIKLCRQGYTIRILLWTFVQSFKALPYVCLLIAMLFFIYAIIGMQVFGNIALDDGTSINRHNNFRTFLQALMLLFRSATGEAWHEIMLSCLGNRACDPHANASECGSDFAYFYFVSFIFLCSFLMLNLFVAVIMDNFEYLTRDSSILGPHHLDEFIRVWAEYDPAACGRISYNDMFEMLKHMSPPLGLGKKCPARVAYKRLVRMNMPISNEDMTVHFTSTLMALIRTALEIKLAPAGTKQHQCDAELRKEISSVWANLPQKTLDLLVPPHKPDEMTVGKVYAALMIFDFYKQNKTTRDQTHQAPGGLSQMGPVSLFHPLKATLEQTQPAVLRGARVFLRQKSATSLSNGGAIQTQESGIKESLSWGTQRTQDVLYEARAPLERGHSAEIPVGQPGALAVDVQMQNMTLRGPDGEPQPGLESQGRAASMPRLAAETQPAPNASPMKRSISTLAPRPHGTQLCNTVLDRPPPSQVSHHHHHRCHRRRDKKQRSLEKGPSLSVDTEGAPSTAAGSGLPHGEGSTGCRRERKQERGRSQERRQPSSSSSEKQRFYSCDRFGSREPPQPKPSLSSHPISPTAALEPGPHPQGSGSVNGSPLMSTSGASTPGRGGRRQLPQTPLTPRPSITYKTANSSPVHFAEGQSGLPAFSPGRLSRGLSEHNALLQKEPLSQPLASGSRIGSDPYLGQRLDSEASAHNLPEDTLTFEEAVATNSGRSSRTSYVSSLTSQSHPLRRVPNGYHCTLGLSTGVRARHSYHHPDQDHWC
Test [39] relates to Mus musculus. As to the kind of experiment: Analgesic activity was evaluated in mouse hotplate test; expressed as licking latency after 30 min of treatment at a dose of 40 ug intracerebroventricularly. It is filed as functional. Put shortly: as §2
Test [40] concerns Rattus norvegicus. As to the kind of experiment: Antihyperalgesic activity was evaluated in rat (sn) paw pressure test after 30 min at a dose of 40 ug intracerebroventricularly.
For test [41], the system named is Mus musculus. Briefly: Analgesic activity was evaluated in mouse hotplate test; expressed as licking latency after 15 min of treatment at a dose of 40 ug intracerebroventricularly. Format: functional. Put shortly: as §2
In test [42] the test system is Rattus norvegicus. Briefly: Antihyperalgesic activity was evaluated in rat (dx) paw pressure test after 60 min at a dose of 40 ug intracerebroventricularly.
In test [43] the test system is Rattus norvegicus. As to the kind of experiment: Antihyperalgesic activity was evaluated in rat (sn) paw pressure test after 45 min at a dose of 40 ug intracerebroventricularly.

`CCCCNC1CCN(CCCC(c2ccccc2)c2ccccc2)CC1.O=C(O)C(=O)O`: the Activity with Rattus norvegicus [1] came to 57.5 g; in the test with Rattus norvegicus [2], 61.2 g; in the test on Rattus norvegicus [5], 50.3 g; with Rattus norvegicus [6], 46.5 g; in the test with Rattus norvegicus [7] it was 52.6 g; with Rattus norvegicus [9] it was 63 g. For the same molecule, the values for the Latency in the test on Mus musculus [3], in the test with Mus musculus [4] and in the test on Mus musculus [8] were 22.6 s, 15.8 s and 22.4 s, respectively. This molecule also came in with an Efficacy in the test listed under Mus musculus [10] of 64%.
One may read the IC50 as the point on the concentration scale where inhibition reaches its midpoint. With `Cl.NC1CCN(C(=O)CCC(c2ccc(F)cc2)c2ccc(F)cc2)CC1`, the Activity came to 59.3 g with Rattus norvegicus [11]; 15.7 s in the test on Mus musculus [3]; 16.4 s in the test on Mus musculus [4]; 24.6 s in the test on Mus musculus [12]; 54.8 g in the test on Rattus norvegicus [14]; 55.1 g in the test on Rattus norvegicus [15]. For the same molecule, the Activity is 62.3 g in the test with Rattus norvegicus [16]; 16.1 s in the test on Mus musculus [8]; 55.6 g in the test on Rattus norvegicus [17]; 14.3 s with Mus musculus [18]; 34.1 s in the test on Mus musculus [19]; 31.7 s with Mus musculus [21]. Also, the Activity stood at 20.5 s in the test with Mus musculus [22]; 13.9 s in the test with Mus musculus [23]; 23.9 s with Mus musculus [24]; 54.7 g in the test on Rattus norvegicus [25]; 29.5 s in the test on Mus musculus [27]. Besides, the Efficacy in the test with Mus musculus [13] came to 0%; in the test on Mus musculus [26], 147%. Besides, the IC50 in test [20] turned out to be 2400 nM.
Consider `COc1ccc(CCNC2CCN(CCCC(c3ccccc3)c3ccccc3)CC2)cc1OC.O=C(O)C(=O)O`, for which the Latency came out at 16.8 s in the test with Mus musculus [28], 16.4 s with Mus musculus [29] and 17.7 s in the test with Mus musculus [30]. Moreover, the Efficacy in the test filed under Mus musculus [10] is recorded as 0%.
Take `CN1CC[C@]23c4c5ccc(O)c4O[C@H]2[C@@H](O)C=C[C@H]3[C@H]1C5` [MORPHINE]: the values for the Latency in the test on Mus musculus [31], with Mus musculus [32] and in the test on Mus musculus [33] were 22.4 s, 27.7 s and 28.6 s, respectively.
In the case of `CNC(CC(C)C)C(=O)NC1CCN(C(=O)CCC(c2ccc(F)cc2)c2ccc(F)cc2)CC1.Cl` (stereo not drawn), the Latency with Mus musculus [34] is reported as 15.5 s; with Mus musculus [39], 20.7 s; in the test on Mus musculus [41], 21.5 s. The Activity with Rattus norvegicus [35] was 66.4 g; in the test on Rattus norvegicus [36] it was 33.4 g; in the test on Rattus norvegicus [37], 28.1 g; in the test on Rattus norvegicus [40], 55.7 g; with Rattus norvegicus [42], 30.1 g; in the test on Rattus norvegicus [43], 61.3 g. The IC50 in [38] worked out at 3000 nM. The Efficacy in the test filed under Mus musculus [10] is listed as 56%.
